In ChEMBL document CHEMBL1149792, “Synthesis and adenosine receptor binding studies of some novel triazolothienopyrimidines” (Eur J Med Chem, 2008):

Key:
[1] = target: T1, Adenosine receptor A1 (Rattus norvegicus) (UniProt P25099); assay: Inhibition of rat adenosine A1 receptor at 1 uM
T1 sequence (whole entry): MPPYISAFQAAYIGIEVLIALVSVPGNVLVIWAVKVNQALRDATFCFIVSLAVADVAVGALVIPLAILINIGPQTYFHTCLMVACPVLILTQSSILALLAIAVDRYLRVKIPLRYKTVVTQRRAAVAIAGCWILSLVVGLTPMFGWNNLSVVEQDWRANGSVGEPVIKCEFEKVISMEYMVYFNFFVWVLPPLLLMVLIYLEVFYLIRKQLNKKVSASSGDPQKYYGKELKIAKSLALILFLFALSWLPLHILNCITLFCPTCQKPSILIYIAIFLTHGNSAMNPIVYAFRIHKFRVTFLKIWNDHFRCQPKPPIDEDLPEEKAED
Procedure, shortened: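 Single-concentration screen measured as percent inhibition of [3H]CCPA (0.5 nM) binding to rat cortical membranes, run at room temperature for 90 min with 2.5% DMSO final. Nonspecific binding was defined with 2-chloroadenosine. Separation was by GF/B filtration, with scintillation counting of bound radioactivity.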

Adenosine receptor A1 = target: T2, Adenosine receptor A1 (Rattus norvegicus, UniProt P25099); assay: Displacement of [3H]CCPA from rat adenosine A1 receptor
T2 sequence (P25099 whole entry): T1 sequence (whole entry)
Procedure, shortened: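 Rat brain cortical membranes (from frozen rat brains) were incubated with [3H]CCPA at 0.5 nM at room temperature for 90 min. Compounds were added from DMSO stocks, giving 2.5% DMSO final. 2-Chloroadenosine defined nonspecific binding. Bound radioactivity was separated by GF/B filtration and counted by scintillation. Compounds giving over 20% inhibition in the single-concentration screen were tested at six concentrations to derive Ki.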

Row | Structure (SMILES) | inhibition [1] [%] | Ki (Adenosine receptor A1) [nM]
1 | Cc1sc2nc(-c3ccccc3)n3c(=S)[nH]nc3c2c1C | 0 | 
2 | O=C(c1ccccc1)c1nc2sc3c(c2c2n[nH]c(=S)n12)CCCC3 | 0 | 
3 | S=c1[nH]nc2c3c4c(sc3nc(-c3ccccc3)n12)CCCC4 | 0 | 
4 | Cc1sc2nc(C(=O)c3ccccc3)n3c(=S)[nH]nc3c2c1C | 0 | 
5 | CCc1nc2sc(C)c(C)c2c2n[nH]c(=S)n12 | 21 | 2100
6 | Cc1nc2sc3c(c2c2n[nH]c(=S)n12)CCCC3 | 26 | 4400
7 | CCc1nc2sc3c(c2c2n[nH]c(=S)n12)CCCC3 | 56 | 1170
8 | S=c1[nH]nc2c3c4c(sc3nc(-c3ccncc3)n12)CCCC4 | 0 | 
9 | Cc1sc2nc(C)n3c(=S)[nH]nc3c2c1C | 4 | 
10 | CCCc1nc2sc3c(c2c2n[nH]c(=S)n12)CCCC3 | 0 | 
11 | CCCc1nc2sc(C)c(C)c2c2n[nH]c(=S)n12 | 13 | 
